In ChEMBL document CHEMBL4428115, “Molecular docking studies, biological and toxicity evaluation of dihydroisoquinoline derivatives as potential anticancer agents” (Bioorg Med Chem, 2016):
Active and inactive are the calls of the source. The rule behind the calls is not given here.

How the values were obtained:
PC-3 = assay: Antiproliferative activity against human PC3 cells; format: functional, cell-based
[1] = Selectivity index, ratio of IC50 for mouse BALB/3T3 cells to IC50 for human DU145 cells
DU-145 = assay: Antiproliferative activity against human DU145 cells; format: functional, cell-based
[2] = Selectivity index, ratio of IC50 for mouse BALB/3T3 cells to IC50 for human CEM/C2 cells; format: toxicity; conditions: BALB/3T3 cells versus CEM/C2 cells, read-out: Ratio IC50
HL-60 [3] = assay: Increase in caspase 3/7 activation in human HL60 cells using Ac-DEVD-ACC as substrate at 3 ug/ml after 24 hrs by fluorescence assay relative to control; format: functional, cell-based
How it was run: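 HL-60 exposed 24 h to 3 µg/mL (DMSO control), lysed at 1.2 × 10^6 cells/mL in HEPES/sucrose/Triton lysis buffer pH 7.3 for 30 min at 4°C. Lysate added to DTT-containing reaction buffer with Ac-DEVD-ACC at 10 µM final (ex 360/em 460 nm). Fluorescence recorded 90 min at 37°C, normalized to Lowry protein, and expressed relative to untreated control; three experiments.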

HL-60 [4] = assay: Induction of autophagy in human HL60 cells assessed as accumulation of LC3b-2 at 1 ug/ml after 72 hrs by Western-blot analysis; format: functional, cell-based
How it was run: (§1)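 HL-60 (2 × 10^5 cells/mL) treated 72 h at 1 µg/mL with DMSO control, then lysed in RIPA buffer with protease/phosphatase inhibitors. 100 µg protein resolved on 4–20% gels and transferred to nitrocellulose. Probed with rabbit primary antibody, fluorescein-linked anti-rabbit secondary, then anti-fluorescein–alkaline phosphatase with ECF substrate; fluorescence scanned. Densitometry normalized to actin, reported as fold change versus control.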

LoVo = assay: Antiproliferative activity against human LoVo cells; format: functional, cell-based
[5] = Selectivity index, ratio of IC50 for human MCF10 cells to IC50 for human MCF7 cells; format: toxicity; conditions: MCF10 cells versus MCF7 cells, read-out: Ratio IC50
How it was run: (§2)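 Selectivity index is the ratio of the IC50 for the normal line to the IC50 for the cancer line. Both IC50 values come from 72 h antiproliferative assays: SRB for adherent cells, MTT for HL-60.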

HL-60 [6] = assay: Effect on Bax expression in human HL60 cells at 1 ug/ml after 72 hrs by Western-blot analysis; format: functional, cell-based; how it was run: as §1
HL-60 [7] = assay: Antiproliferative activity against human HL60 cells after 72 hrs by MTT assay; format: functional, cell-based; conditions: HL-60, 72 h
How it was run: (§3)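 Leukemia cells seeded at 1 × 10^4 per well 24 h before adding compounds (0.01–1000 µg/mL from DMSO stock), exposed 72 h. MTT (5 mg/mL stock) added for 4 h, then DMF/SDS lysis mixture; absorbance at 570 nm read after 24 h. Triplicates per experiment, 3–5 repeats; IC50 calculated per experiment, reported as mean ± SD.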

[8] = Selectivity index, ratio of IC50 for mouse BALB/3T3 cells to IC50 for human A498 cells
[9] = Selectivity index, ratio of IC50 for mouse BALB/3T3 cells to IC50 for human HCV29T cells; format: toxicity; conditions: BALB/3T3 cells versus HCV29T cells, read-out: Ratio IC50
[10] = Selectivity index, ratio of IC50 for mouse BALB/3T3 cells to IC50 for human LNCAP cells; format: toxicity; conditions: BALB/3T3 cells versus LNCAP cells, read-out: Ratio IC50
MCF7 = assay: Potency index, ratio of bestatin IC50 to compound IC50 for human MCF7 cells; format: functional
[11] = Selectivity index, ratio of IC50 for mouse BALB/3T3 cells to IC50 for human CCRF-CEM cells; format: toxicity; conditions: BALB/3T3 cells versus CCRF-CEM cells, read-out: Ratio IC50
K562 = assay: Antiproliferative activity against human K562 cells; format: functional, cell-based
[12] = Antioxidant activity assessed as DPPH free radical scavenging activity; format: functional
Jurkat = assay: Antiproliferative activity against human Jurkat cells; format: functional, cell-based
[13] = Selectivity index, ratio of IC50 for mouse BALB/3T3 cells to IC50 for human LoVo/DX cells; format: toxicity; conditions: BALB/3T3 cells versus LoVo/DX cells, read-out: Ratio IC50
BALB/3T3 = assay: Antiproliferative activity against mouse BALB/3T3 cells after 72 hrs by SRB assay; format: cell-based; conditions: BALB/3T3, 72 h
How it was run: (§4)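 Adherent cells plated at 1 × 10^4 per well 24 h before treatment, then exposed 72 h to compounds diluted from 20 mg/mL DMSO stock (0.01–1000 µg/mL). Fixed in cold 50% TCA at 4°C for 1 h, stained with 0.4% sulforhodamine B, bound dye extracted with 10 mM Tris, OD at 540 nm. Triplicates, 3–5 experiments; IC50 per experiment, mean ± SD.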

[14] = Acute toxicity in Wistar rat assessed as mortaliity topically applied to shaved dorsal skin as single dose for 24 hrs measured for 14 days; conditions: in vivo, topical or ocular
How it was run: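 Wistar rats, 5 males and 5 females; single 2000 mg/kg bw dermal application to shaved dorsal skin (about 41 cm2 per male, 31 cm2 per female) for 24 h. General and detailed clinical observations daily over a 14-day observation period, then animals euthanized; treated skin examined for pathological changes.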

[15] = Antiproliferative activity against HLMEC after 72 hrs by SRB assay; design: species or system Homo sapiens; how it was run: as §4
Raji = assay: Antiproliferative activity against human Raji cells; format: functional, cell-based
[16] = Selectivity index, ratio of IC50 for mouse BALB/3T3 cells to IC50 for human LoVo cells; format: toxicity; conditions: BALB/3T3 cells versus LoVo cells, read-out: Ratio IC50
[17] = Selectivity index, ratio of IC50 for mouse BALB/3T3 cells to IC50 for human Raji cells; format: toxicity; conditions: BALB/3T3 cells versus Raji cells, read-out: Ratio IC50
[18] = Toxicity in Dunkin-Hartley guinea pig assessed as mild skin sensitization incidents at 1 % administered intradermally followed by 50% topical application in the sites of intradermal injection for 24 to 72 hrs followed by 50 % of compound challenge; design: species or system Cavia porcellus; conditions: in vivo
How it was run: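 Maximization-type test: 11 treated and 6 sham control guinea pigs. Induction was an intradermal 1% suspension in peanut oil with Freund's Complete Adjuvant, then 50% topical at the injection sites, after 10% sodium lauryl sulfate pretreatment. Challenge was 50% in peanut oil on the right flank, vehicle on the left. Skin was scored at 24, 48 and 72 h.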

MV4-11 = assay: Antiproliferative activity against human MV411 cells; format: functional, cell-based
HL60/MX2 = assay: Antiproliferative activity against human HL60/MX2 cells after 72 hrs by MTT assay; format: functional, cell-based; conditions: HL60/MX2, 72 h; how it was run: as §3
[19] = Selectivity index, ratio of IC50 for mouse BALB/3T3 cells to IC50 for human Jurkat cells; format: toxicity; conditions: BALB/3T3 cells versus Jurkat cells, read-out: Ratio IC50
[20] = Antioxidant activity assessed as ABTS free radical scavenging activity; format: functional
[21] = Selectivity index, ratio of IC50 for human MCF10 cells to IC50 for human HL60 cells; format: toxicity; conditions: MCF10 cells versus HL60 cells, read-out: Ratio IC50; how it was run: as §2

SMILES: CCOC(=O)C1(C(=O)OCC)Cc2cc(OCc3ccccc3)cc(OCc3ccccc3)c2C=N1
- IC50 (PC-3): 4.2 µM
- Ratio IC50 [1]: 4.8
- IC50 (DU-145): 7.5 µM
- selectivity ratio [2]: 89.7
- Activity (HL-60 [3]): Active
- Activity (HL-60 [4]): inactive
- IC50 (LoVo): 1.1 µM
- selectivity ratio [5]: 4 to 8
- Activity (HL-60 [6]): inactive
- IC50 (HL-60 [7]): 6.2 µM
- Ratio IC50 [8]: 2.7
- selectivity ratio [9]: 4.1
- selectivity ratio [10]: 10.9
- Ratio IC50 (MCF7): 15
- selectivity ratio [11]: 51.3
- IC50 (K562): 70 µM
- IC50 [12]: 1000 µM
- IC50 (Jurkat): 14.4 µM
- selectivity ratio [13]: 8.8
- IC50 (BALB/3T3): 35.9 µM
- LD50 at 14 days [14]: > 2000 mg/kg
- IC50 [15]: 6.8 µM
- IC50 (Raji): 0.6 µM
- selectivity ratio [16]: 32.6
- selectivity ratio [17]: 59.8
- Activity [18]: 18.2%
- IC50 (MV4-11): 64.4 µM
- IC50 (HL60/MX2): 5.1 µM
- selectivity ratio [19]: 2.5
- Activity [20]: inactive
- selectivity ratio [21]: 4 to 8
